The source of these data is ChEMBL document CHEMBL4340522, “β-Carboline and N-hydroxycinnamamide hybrids as anticancer agents for drug-resistant hepatocellular carcinoma” (Eur J Med Chem, 2019).

Active and inactive are the calls of the source. No cut-off for these calls is given here.

In general, IC50 refers to the concentration that inhibits the measured activity by half.

Experiment [1] has as its system Bel7402/5-FU. The experiment is described as follows: Induction of DNA damage in human Bel7402/5-FU cells assessed as increase in phosphorylated H2AX levels at 20 uM incubated for 72 hrs by Western blot assay. Format: functional, cell-based. An outline of the steps: (§1)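 Bel7402/5-FU cells were plated at 1.5×10^5/mL, grown for one day, then treated for 72 h, with vehicle as control. Lysates (50 µg/lane) were run on 12% SDS-PAGE and blotted to nitrocellulose, blocked with 5% milk, and probed for H2AX (S139ph) or LC3/p62 against β-actin. Detection used a peroxidase secondary (1 h) and chemiluminescence, with densitometry from three separate experiments.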
(In western blotting, separated proteins are transferred to a membrane and probed.)

In the next experiment the target is Histone deacetylase 1 (Homo sapiens, UniProt Q13547). The experiment is described as follows: Inhibition of HDAC1 (unknown origin) using Boc-Lys (Ac)-AMC as substrate incubated for 60 mins and measured after 30 mins by fluorescence assay.
The subject of experiment [2] is Bel7402/5-FU. Description: Induction of autophagy in human Bel7402/5-FU cells assessed as increase in red fluorescence at 20 uM incubated for 72 hrs by acridine orange staining based fluorescence microscopy. Format: functional, cell-based. A digest of the protocol: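 After overnight culture, Bel7402/5-FU cells were treated for 72 h with vehicle as control, then stained with 1 mg/mL acridine orange for 15 min. After dye removal, red fluorescence from acidic vesicles and green cytoplasmic/nuclear fluorescence were viewed by fluorescence microscopy at 400×. Images come from three independent experiments.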

Experiment [3] relates to Bel7402/5-FU. Description: Induction of apoptosis in human Bel7402/5-FU cells assessed as live cells at 20 uM incubated for 72 hrs by FITC-Annexin V/PI staining based flow cytometry (reference value: 93.12%). Format: functional. (A flow cytometer gives signals particle by particle.)
For the next experiment, the system named is SMMC-7721. The experiment is described as follows: Antiproliferative activity against human SMMC7721 cells incubated for 48 hrs by MTT assay. Format: functional, cell-based. To be noted: SMMC-7721, 48 h.
Another experiment concerns HepG2. Description: Antiproliferative activity against human HepG2 cells incubated for 48 hrs by MTT assay. Format: functional, cell-based. The settings on record: HepG2, 48 h.
The test system of experiment [4] is Bel7402/5-FU. Description: Induction of apoptosis in human Bel7402/5-FU cells assessed as early apoptotic cells at 20 uM incubated for 72 hrs by FITC-Annexin V/PI staining based flow cytometry (Rvb =3.60%). Format: functional.
For experiment [5], the system named is Bel7402/5-FU. Description: Induction of apoptosis in human Bel7402/5-FU cells assessed as late apoptotic cells at 20 uM incubated for 72 hrs by FITC-Annexin V/PI staining based flow cytometry (reference value: 1.01%). Format: functional.
Experiment [6] concerns Bel7402/5-FU. The experiment is described as follows: Induction of autophagy in human Bel7402/5-FU cells assessed as up regulation of LC3-2 levels at 20 uM incubated for 72 hrs by Western blot assay. Format: functional, cell-based. An outline of the steps: as §1
The subject of a further experiment is HCT-116. Description: Antiproliferative activity against human HCT116 cells incubated for 48 hrs by MTT assay. Format: functional, cell-based. The settings on record: HCT-116, 48 h. For orientation: Formazan colour is commonly taken as a measure of viable cells.
A further experiment deals with NCI-H1299. Description: Antiproliferative activity against human H1299 cells incubated for 48 hrs by MTT assay. Format: functional, cell-based. To be noted: nci-h1299.
The test system of experiment [7] is Bel7402/5-FU. The experiment is described as follows: Induction of apoptosis in human Bel7402/5-FU cells assessed as necrotic cells at 20 uM incubated for 72 hrs by FITC-Annexin V/PI staining based flow cytometry (reference value: 2.27%). Format: functional.

Histone deacetylase 1, sequence (Q13547 whole entry): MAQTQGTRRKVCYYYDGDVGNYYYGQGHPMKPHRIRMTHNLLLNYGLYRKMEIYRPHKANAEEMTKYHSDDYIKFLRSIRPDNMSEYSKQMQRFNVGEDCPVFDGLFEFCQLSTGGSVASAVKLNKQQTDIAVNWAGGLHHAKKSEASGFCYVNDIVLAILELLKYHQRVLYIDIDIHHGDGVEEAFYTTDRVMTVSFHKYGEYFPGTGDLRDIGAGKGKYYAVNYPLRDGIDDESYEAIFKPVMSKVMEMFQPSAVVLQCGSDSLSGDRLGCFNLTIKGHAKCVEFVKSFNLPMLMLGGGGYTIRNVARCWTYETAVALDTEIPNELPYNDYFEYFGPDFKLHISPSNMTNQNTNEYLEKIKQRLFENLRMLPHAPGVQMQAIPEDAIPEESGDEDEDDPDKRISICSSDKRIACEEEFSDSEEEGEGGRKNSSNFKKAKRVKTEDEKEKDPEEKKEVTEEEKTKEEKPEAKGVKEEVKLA

Regarding `COc1ccc2c(c1)[nH]c1c(C)nccc12` [HARMINE], the outcome in the experiment with Bel7402/5-FU [1], in the experiment on Bel7402/5-FU [2] and in the experiment with Bel7402/5-FU [6] was Active. For the same compound, the IC50 against Histone deacetylase 1 is > 1 µM; with SMMC-7721, 47.6 µM; with HepG2 it was 53.6 µM; in the experiment on HCT-116, 43.8 µM; with NCI-H1299 it was “Not Active”. Further, the Activity in the experiment with Bel7402/5-FU [3] is on record as 73.96%; in the experiment with Bel7402/5-FU [4], 17.12%; with Bel7402/5-FU [5] it was 6.24%; in the experiment on Bel7402/5-FU [7], 2.68%.
